Consider 26 compounds from ChEMBL document CHEMBL1139764, “Design, synthesis, and structure-activity relationship studies of new phenolic DNA gyrase inhibitors” (2007).

The subject of assay [1] is Escherichia coli. The assay can be described thus: Inhibition of Escherichia coli D110 DNA gyrase after 30 mins by supercoiling assay.
Assay [2] concerns Staphylococcus aureus. The assay can be described thus: Antibacterial activity against Staphylococcus aureus ATCC 25923 by twofold agar dilution method. Format: functional. A digest of the protocol: (§1)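 MIC read as lowest inhibitory level in twofold serial dilutions in Müller–Hinton agar; each spot inoculated with 10^4 CFU.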
Background: In agar dilution the substance is mixed into plates at graded concentrations.

The subject of assay [3] is Staphylococcus epidermidis. The assay can be described thus: Antibacterial activity against Staphylococcus epidermidis ATCC 14990 by twofold agar dilution method. In kind it is functional. A digest of the protocol: (§2)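 Twofold serial dilutions in Müller–Hinton agar with an inoculum of 10^4 CFU per spot. The read-out is the minimal inhibitory concentration (MIC).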
In assay [4] the test system is Streptococcus pyogenes. The assay can be described thus: Antibacterial activity against Streptococcus pyogenes beta-15 by agar dilution method. In kind it is functional. A digest of the protocol:
as §2

Assay [5] has as its system Staphylococcus aureus. The assay can be described thus: Antibacterial activity against methicillin and quinolones-resistant Staphylococcus aureus Smith QR54 by twofold agar dilution method. Format: functional. A digest of the protocol:
as §1

For assay [6], the system named is Staphylococcus aureus. The assay can be described thus: Antibacterial activity against novobiocin R144I-resistant Staphylococcus aureus ATCC 25923 by agar dilution method. Format: functional. A digest of the protocol: as §1
In assay [7] the test system is Staphylococcus aureus. The assay can be described thus: Antibacterial activity against Staphylococcus aureus Smith by twofold agar dilution method. Format: functional. A digest of the protocol: as §1
The test system of assay [8] is Enterococcus faecium. The assay can be described thus: Antibacterial activity against ampicillin, trimethoprim and vancomycin-resistant Enterococcus faecium vanA E23-8 by twofold agar dilution method. Format: functional. A digest of the protocol:
as §1

In assay [9] the test system is Staphylococcus aureus. The assay can be described thus: Antibacterial activity against erythromycin, methicillin and trimethoprim-resistant Staphylococcus aureus Smith 744 by twofold agar dilution method. Format: functional. A digest of the protocol: as §1

Converted amounts (≈) assume the structure as drawn.

`COc1cc(O)c2c(c1C)C(=O)N(c1cccc(C(=O)O)c1)C2`: the Activity in [1] worked out at 8 µg/mL.

Compound `COC(=O)c1c(C)c(OC)cc(O)c1CNc1ccc(Cl)c(Cl)c1` displayed an Activity in [1] of 2 µg/mL.

In assay [1], `COc1ccc(N2C(=O)c3c(C)c(OC)cc(O)c3C2c2[nH]c3ccccc3c2C)cc1` (configuration not stated) displayed an Activity of over 63 µg/mL.

As to `Oc1ccc(CNc2ccc(Cl)cc2)c(O)c1`, in assay [1], the Activity was 16 µg/mL.

Compound `COc1ccc(N2C(=O)c3c(C)c(OC)cc(O)c3C2c2ccco2)cc1` (configuration not stated) gave an Activity in assay [1] of over 63 µg/mL.

In assay [1], `COc1ccc(N2C(=O)c3c(C)c(OC)cc(O)c3C2Sc2ncc[nH]2)cc1` (configuration not stated) displayed an Activity of 4 µg/mL.

Turning to `COc1cc(O)c2c(c1C)C(=O)N(c1ccc(S(N)(=O)=O)cc1)C2`, in assay [1], the Activity was 1 µg/mL.

By MIC is commonly meant the lowest concentration found to suppress growth. Take `COc1cc(O)c2c(c1C)C(=O)N1c3cccnc3COC21` (configuration not stated): the Activity in [1] was found to be 0.13 µg/mL. In addition, the MIC in [2] came out at 1 µg/mL (≈ 3.35 µM); in [3] it was 0.5 µg/mL (≈ 1.68 µM); in assay [4] it was 32 µg/mL (≈ 107 µM); in assay [5] it was 1 µg/mL (≈ 3.35 µM); in [6] it was 0.5 µg/mL (≈ 1.68 µM); in [7], 1 µg/mL (≈ 3.35 µM). Moreover, the MIC was over 32 µg/mL in assay [8] and 2 µg/mL (≈ 6.7 µM) in assay [9].

With `COc1cc(O)c2c(c1C)C(=O)N1c3ccccc3COC21` (configuration not stated), the Activity in [1] stood at 0.5 µg/mL. For the same compound, the MIC in assay [2], in assay [3], in assay [4], in assay [7] and in assay [8] was over 32 µg/mL each time.

The compound `COc1ccc2c(c1)CC[C@@H]1c3c(O)cc(OC)c(C)c3C(=O)N21` gave an Activity in assay [1] of 0.5 µg/mL. Further, the MIC is 32 µg/mL (≈ 98.4 µM) in assay [2]; under 2 µg/mL in [3]; over 32 µg/mL in [4]; 16 µg/mL (≈ 49.2 µM) in assay [5]; 8 µg/mL (≈ 24.6 µM) in assay [6]; 16 µg/mL (≈ 49.2 µM) in [7]. The MIC in assay [8] and in assay [9] was over 32 µg/mL in each case.

`C=CCC1c2c(O)cc(OC)c(C)c2C(=O)N1c1ccc(OC)cc1` (configuration not stated) had an Activity in [1] of 2 µg/mL.

Compound `COc1ccc(N2Cc3c(O)cc(OC)c(C)c3C2=O)cc1` yielded an Activity in [1] of 8 µg/mL.

Consider `Oc1ccc(Br)cc1CNc1ccc(Cl)cc1`, for which, in [1], the Activity amounted to 16 µg/mL.

Turning to `COc1ccc(N2C(=O)c3c(C)c(OC)cc(O)c3C2OC)cc1` (configuration not stated), the Activity in assay [1] was found to be 16 µg/mL.

As to `Oc1ccc(Cl)cc1CNc1cccc(Cl)c1`, the Activity in assay [1] came to 8 µg/mL.

As for `COC(=O)c1c(C)c(OC)cc(O)c1CNc1ccc(Cl)cc1`, the Activity in assay [1] amounted to 16 µg/mL.

In assay [1], `COc1cc(O)c2c(c1C)C(=O)N1c3ccc(Cl)cc3[C@@H](O)C[C@H]21` showed an Activity of 1 µg/mL. For the same compound, the MIC in [2] was determined as 8 µg/mL (≈ 23.1 µM); in assay [3], 8 µg/mL (≈ 23.1 µM); in assay [4], 32 µg/mL (≈ 92.5 µM); in assay [5], 8 µg/mL (≈ 23.1 µM); in [6], 4 µg/mL (≈ 11.6 µM); in assay [7], 4 µg/mL (≈ 11.6 µM). Further, the results for the MIC in [8] and in assay [9] were over 32 µg/mL and 16 µg/mL (≈ 46.3 µM), respectively.

In assay [1], `COc1ccc(N2C(=O)c3c(C)c(OC)cc(O)c3C2CCO)cc1` (configuration not stated) returned an Activity of 4 µg/mL.

In turn, `NS(=O)(=O)c1ccc(NCc2cc(Cl)ccc2O)cc1` came in with an Activity in assay [1] of 63 µg/mL.

`COc1cc(O)c2c(c1C)C(=O)N(c1cccc(N)c1)C2`: in assay [1], the Activity is 2 µg/mL.

As to `COc1cc(O)c2c(c1C)C(=O)N1c3ccc(Cl)cc3CC[C@H]21`, in [1], the Activity is 0.25 µg/mL. Also, the MIC is over 32 µg/mL in assay [2]; 32 µg/mL (≈ 97 µM) in [3]; over 32 µg/mL in [4]; 32 µg/mL (≈ 97 µM) in [5]; 16 µg/mL (≈ 48.5 µM) in assay [6]; over 32 µg/mL in [7]. The compound further came in with an MIC in [8] of over 32 µg/mL.

`N#Cc1ccc(NCc2cc(Cl)ccc2O)cc1` returned an Activity in assay [1] of 2 µg/mL.

Take `COC(=O)c1c(C)c(OC)cc(O)c1CNc1cccc(Cl)c1`: the Activity in assay [1] stood at 4 µg/mL.

In assay [1], `COc1ccc(N2C(=O)c3c(C)c(OC)cc(O)c3C2CC=O)cc1` (configuration not stated) yielded an Activity of 31 µg/mL.

On to `COc1cc(O)c2c(c1C)C(=O)N1c3cc4c(cc3C(=O)CC21)OCO4` (configuration not stated), for which the Activity in [1] amounted to 1 µg/mL. Besides, the MIC in [2] is over 32 µg/mL; in assay [3], 32 µg/mL (≈ 90.6 µM); in assay [4] it was over 32 µg/mL; in [7] it was over 32 µg/mL; in assay [8], over 32 µg/mL.

Compound `COc1cc(O)c2c(c1C)C(=O)N(c1cnc3ccccc3c1)C2` returned an Activity in [1] of 0.5 µg/mL.
